Results taken from the EternaBench riboswitch data.

Tested on: MS2 coat protein
Assay: apparent Kd, MS2 coat protein; higher = weaker binding; RNA-MaP array; FMN 200 µM where present
Outline: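 Each design was made on Illumina sequencing-chip clusters by stalled E. coli RNA polymerase and titrated with SNAP-549-labelled MS2 coat protein from 0.7 or 1.5 nM, doubling to 3 µM, in the absence and then the presence of constant ligand. The buffer was 100 mM Tris-HCl pH 7.5, 80 mM KCl, 4 mM MgCl2, BSA, DTT, yeast tRNA and Tween-20. The apparent Kd is the median of filtered per-cluster fits of binding curves, with green signal normalised to red-channel RNA signal and control-cluster median Fmax.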

[1] = designed as: OFF switch for flavin mononucleotide, no ligand
[2] = ligand present: flavin mononucleotide, designed as: OFF switch for flavin mononucleotide
[3] = designed as: ON switch for flavin mononucleotide, no ligand
[4] = ligand present: flavin mononucleotide, designed as: ON switch for flavin mononucleotide

Sequence | apparent Kd [1] [nM] | apparent Kd [2] [nM] | apparent Kd [3] [nM] | apparent Kd [4] [nM]
ACAUAGUAAGGAUAUGCUGCUCGUCACUUGCGUGAUGAGUAGCAGAAGGUACAUGAGGAUCACCCAUGUAAAAA | 25.3 | 19.1 | – | –
ACAUGAGGAUCACCCAUGUUACGAACAUGAGGAUCACCCAUGUAGGAUAUGCUACUCAAAGAGUAGCAGAAGGACAUGUGCCUU | 1090 | 559 | – | –
CUUUCGUGAGGAUAUGUGGCUUCGAUCGUGAAAACGAGGCUACAGAAGGCACAUGAGGAUCACCCAUGUUCCUC | 34.4 | 454 | – | –
ACCGUUGAAGCAGGAUAUUAUAGCGCCAGCGUAUAAGAAGGGCUUCAACAUGAGGAUCACCCAUGUUGGAGUACCUCAAAAGUG | 5.53 | 23.7 | – | –
CGAGUGUAAGGAUAUUCGGCGCCAGGGAACAACCUAGCGUAGAAGAAGGUACAUGAGGAUCACCCAUGUGGUUA | 269 | 22.4 | – | –
GAGCACUGAUAAUAAUGUAGAAAUACAUGAGGAUCACCCAUGUAGGAUAUCGUCAGGAAUACUGACGAGAAGGACAUACAGUGC | 15.7 | 25.5 | – | –
UGAAGAAAGUAGAAGGUAGUCUUAAAAUAGGACUAAGGAUAUACAUGAGGAUCACCCAUGUACUCCUUUAAUAUCUUUGAAAUA | 5.5 | 5.42 | – | –
GCCACAGCAGGAUAUUCAAUAAUUCACAUGAGGAUCACCCAUGUCGAGCGAAAGCUCGAGGGAGAAGGGCUGUGGC | 39.5 | 13.7 | – | –
GGAAAUCAUGUAGGAUAUGCAUGGCGAAGCUACGCAGAAGGACAUGAGGAUCACCCAUGUUAUAGCGUCCGAGAAGGGAUGCAA | 40 | 218 | – | –
GCGCAUGUCACAGGAUAUCCCAUAGUGUACAUGAGGAUCACCCAUGUACUGCAAUGCAGACACAAGGAGAAGGGUGAGACUCGU | – | – | 84.8 | 96.7
GGUACCAUCACAGGAUAUGCAAUCCUUUGGGUUGCAGAAGGGUGUAACAUGAGGAUCACCCAUGUGGUGCCAGGGCGUGAGCCC | – | – | 423 | 44.5
UAUUUAAUCAUAGGAUAUAGUGUGAAAUUUGGACUAGAAGGAUGUAACAUGAGGAUCACCCAUGUGGUAAGUGGGACACAGUGA | – | – | 106 | 177
AAAUAAAUUAGCAUGAUAUCUUCACAUGAGGAUCACCCAUGUCAGGAUAUUUGUCCUAAAAGGACAGAGAAGGGACAUGCUAUA | 5.78 | 7.76 | – | –
GCAAUAGCAUGAGGAUAUGUUGGAGUUUAGACAGCAGAAGGCAUGUCAUAAGACAUGAGGAUCACCCAUGUAGUUACAAUGGCA | – | – | 22.6 | 11.5
GCGGAACAUGAGGAUCACCCAUGUAUCCCAAAUAUGGACUCACAGGAUAUCCCGAGUUUCCAGUGGGAGAAGGGUGACUCCAGA | – | – | 21.7 | 11.1
GGUAAGAUGCAGAAGGUGUUAGCUAGAGCUACGACAUGAGGAUCACCCAUGUACUAGAAACAGUACAAGGAUAUGCAUCUUACC | – | – | 18.4 | 6.38
GAUAGAGAGCAGGAUAUCUUGGGUAAGUAUCGUAGAGAAGGGCUCACAUGAGGAUCACCCAUGUGGUCCUAGAU | 12.7 | 29.5 | – | –
CAGCUACCCGAUAUGGGUUCAUGUGCAGAAGGCCAGGUACAUGAGGAUCACCCAUGUAAAGAUAUGGAGGAUAUGUUAGUGAAU | – | – | 149 | 8.99
GCCAUCGCAUGAGGAUAUGCUCCCGUUUCGGGAGCAGAAGGCAUGUCAUAUGACAUGAGGAUCACCCAUGUAGCUAAGAUGGCA | – | – | 576 | 17.5
CGACACAUGAGGGUCUCCCAUGACAUGAGGAUCACCCAUGUGCAGGAUAUACGUGUGAUGGUAUAGUAGAAGGGCACUCUAUGC | 368 | 392 | – | –
CAUGAUUGACGAGGAUAUUGUUCUACAUGGCGACGAGAAGGCGUCUGUCACAUGAGGAUCACCCAUGUGAGUCUGGUGAAUGAG | 36.5 | 33.4 | – | –
ACCACGUUAGCGAUAUGAUCGAGAGAUCAUGUCGCUAAUUUUAGAAGGACAUGAGGAUCACCCAUGUAGGAUAUGGGACGUGGA | – | – | 14.7 | 7.88
UGUUGUAUUACAGGAUAUCUAUUAUUUUAAUUUAGAGAAGGGUAUUCACAUGAGGAUCACCCAUGUAUAUACGAGGAAGUUGUG | – | – | 52.9 | 57.2
AAAAUCUAUAGAGGAUAUCCAUACACUACAUACGGAGAAGGCUAACAAUCAUGAGGACAUGAGGAUCACCCAUGUUGUGACCAU | – | – | 24.8 | 17.2

Sequence | apparent Kd [1] [nM] | apparent Kd [2] [nM] | apparent Kd [3] [nM] | apparent Kd [4] [nM]
UAAUCUCAGAUAGGAUAUAUAGGAUGAUUUAAGACCGAACAUGAGGAUCACCCAUGUGAUUAUUCGUAGAAGGAUCAAUGACCC | – | – | 122 | 114
CGUAACUACAUAGGAUAUUGAUACAUGAGGAUCACCCAUGUUAUAGGGAUUAGUUUAAUAUUAAGCAAGAAGGAUGAAGUUACG | – | – | 18.6 | 12.4
GGUCGUCACAUUAACAUGAGGAUCACCCAUGUGAAAACACAUGAGGAUAUGCAUCCUAAUUGGAUGCAGAAGGCAUGGACGACC | – | – | 24.7 | 6.28
GGACGUCGCAUUAACAUGAGGAUCACCCAUGUCAAAGGACAUGAGGAUAUGGAUCCUAAUUGGAUCCAGAAGGCAUGGACGUCC | – | – | 485 | 35.8
ACCAGCGAUAUUUCGGUGAGUCAACCAGAAGGGACGAAGCCACAUGAGGAUCACCCAUGUCACUGUCAGGAUAUGGGAAGCGAC | – | – | 364 | 29.5
CGCACUUAGCGAGGAUAUGUAAAACAUGAGGAUCACCCAUGUGAUUUAGCUCCAAUUUUAAUGACACAGAAGGCGCUUAGUGCG | 22.2 | 15.8 | – | –
UUUACAUUACGAGGAUAUCAUUUAUUUCAUGUUUGAGAAGGCGUUUUUUUUAUUACCUUACAUGAGGAUCACCCAUGUUUCUUU | – | – | 35.8 | 21.8
GCUAUCGAUGUAGGAUAUGCUAUAGAAACUAUGGCAGAAGGACAUGAGGAUCACCCAUGUCAAUGGAUGGAGAGAAGAGAUGGC | 26.7 | 68.7 | – | –
GGGUACAUCGGAGGAUAUCAUGUAAAUACAUGAGGAUCACCCAUGUCGAUCGAGACAUCGGAGAUUGAGAAGGCCGAUGUACCG | – | – | 163 | 286
AGACUGCGUAGAAUUAGCAGCUGACAGGAUAUGACAUGAGGAUCACCCAUGUGAAAUAAGAAGAGUCAGAAGGGUCACGACACA | 11.3 | 9.89 | – | –
UUGGACUACGUAGGAUAUGUAGGAUAUUCCUACAUGAGGAUCACCCAUGUUAGCAUGUAAGUAGGACAGAAGGACGUGGUCCAU | – | – | 540 | 24.9
UUGGACGUCGUAGGAUAUGUAGGAUAAUCCUACAUGAGGAUCACCCAUGUUGACAUGGAAGAAGGACAGAAGGACGAUGUCCAU | – | – | 1120 | 87.5
GUGGCCCAGGCACAGGAUAUGUUUCUCGUAACAUGAGGAUCACCCAUGUGCCUAUGAGAUUUAAUGCAGAAGGGUGCACGCCACG | – | – | 135 | 18.4
GUGGUACAUGAGGAUCACCCAUGUCAGGAUAUCGUGUGUUUUUUUUCGGCCGCGCGCGCGAGAAGGGACGUCUU | 21.6 | 21.6 | – | –
UUUUAACAUGAGGAUCACCCAUGUGAGGAUAUCGAAAUUUAUAUUAAUAUUAAUAAUACGAGAAGGCACAUUUU | 80.7 | 79.8 | – | –
CUCGAGUCAAGGCUCGCGAGUACACAGGAUAUGAAAAGUCACAUGAGGAUCACCCAUGUCCAAAAUCAGAAGGGUGAGACUAAG | – | – | 764 | 222
CUGCGCUAGGAGAAGGGCUAGAGUGUGAUAUAUUUGCCCGCGAGCACAUGAGGAUCACCCAUGUAGCAGGAUAUCCAAGCCGAU | 8.03 | 16.5 | – | –
AAGAAGGACGCAGGAUAUCCAGGACCUCCCGCAGGAGAAGGGCGAGACACGUGGAUCACCCAGACAUGAGGAUCACCCAUGUAG | 15.6 | 14.2 | – | –
UAUUAAAACGAGAAGGGAGUACAUGAGGAUCACCCAUGUGCCUCAUAAUACUCAGGAUAUCGUGAUUGGGUCACCAGCUGGGUG | 509 | 29.3 | – | –
AAUUCACAUGAGGAUCACCCAUGUCAGGAUAUGGUGACGCGGGUUUCGGUGCGUGUUGCCAGAAGGGACAGCUA | 79.2 | 119 | – | –
GCACGCUGGCGAGGAUAUAGACAUGAGGAUCACCCAUGUGGCGCACAUCGGGCCCUAGUCCUCAGCUAGAAGGCGCCUGUGAUA | 328 | 228 | – | –
CACGAGUGAGGAUAUAGAGAGGUGAGGCUGAAGUCGCAUAUCUAGAAGGCACAUGAGGAUCACCCAUGUCCCUC | 481 | 503 | – | –
CUCAAACAUGAGGAUCACCCAUGUGUUGUCAUGGGAGGAUAUCUAAGUUCAUUGUAUUCAGGAGAAGGCCUAUGUC | – | – | 310 | 34.4
